Assays:
[1] = Activity relative to saturating aminopterine at 100 uM against CCRF-CEM Folyl-polyglutamate synthetase; assay type: ADME; conditions: human
Procedure, shortened: (§1)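 FPGS from CCRF-CEM cells: freeze-thawed lysates fractionated by (NH₄)₂SO₄ (0–40% saturation pellet) and gel sieving, stored at –90 °C in 20% glycerol, free of detectable γ-glutamyl hydrolase. Product was separated on DEAE-cellulose minicolumns. Run in duplicate or triplicate, and each experiment was repeated at least once.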

Dihydrofolate reductase = molecular target: T1, Dihydrofolate reductase (Mus musculus, UniProt P00375); experiment: Inhibitory activity of Dihydrofolate reductase in L1210 cells; assay type: cell-based
T1 sequence (P00375 whole entry): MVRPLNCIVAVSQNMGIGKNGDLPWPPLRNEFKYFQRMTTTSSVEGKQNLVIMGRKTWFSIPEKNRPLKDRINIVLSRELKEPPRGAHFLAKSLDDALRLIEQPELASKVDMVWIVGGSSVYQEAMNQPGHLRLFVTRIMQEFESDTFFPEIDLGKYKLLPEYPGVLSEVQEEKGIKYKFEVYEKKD

CCRF-CEM = experiment: Percent inhibition of Folyl-polyglutamate synthase from CCRF-CEM cells; assay type: cell-based; design: concentration or dose not given beside the values; conditions: Homo sapiens, dose or concentration not given here
Procedure, shortened: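 FPGS was partially purified from CCRF-CEM cells by (NH₄)₂SO₄ fractionation and gel sieving, with no detectable γ-glutamyl hydrolase. Product was separated on DEAE-cellulose. Percent inhibition is reported.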

HL-60 = experiment: Tested for the ability to inhibit growth in vitro against HL60; assay type: functional, cell-based; conditions: Homo sapiens
L1210 [2] = experiment: Tested for the ability to inhibit growth in vitro against L1210; assay type: functional, cell-based; conditions: Mus musculus
L1210 [3] = experiment: Tested for transport into L1210 cells measured as cell influx; assay type: functional, cell-based, Mus musculus
Mus musculus [4] = experiment: Antitumor activity against E0771 mammary adenocarcinoma in mice at 12 mg/kg (5 days) was determined and […] at day 14 was reported; assay type: functional
Mus musculus [5] = experiment: Antitumor activity against E0771 mammary adenocarcinoma in mice at 24 mg/kg(5 days) was determined and […] at day 10 was reported; assay type: functional
Mus musculus [6] = experiment: Antitumor activity against E0771 mammary adenocarcinoma in mice at 24 mg/kg(5 days) was determined and […] at day 7 was reported; assay type: functional
Procedure, shortened: (§2)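 E0771 mammary adenocarcinoma implanted in mice, five mice per group. Treatment was given daily for 5 days, starting day 3 after implantation. Tumor volume was calculated as 4/3πr³ and averaged on days 7, 10 and 14. T/C (%) is the treated/control tumor volume. Toxic deaths were recorded.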

Mus musculus [7] = experiment: Antitumor activity against E0771 mammary adenocarcinoma in mice at 12 mg/kg(5 days) was determined and […] at day 7 was reported; assay type: functional
Mus musculus [8] = experiment: Antitumor activity against E0771 mammary adenocarcinoma in mice at 12 mg/kg (5 days) was determined and […] at day 10 was reported; assay type: functional; procedure, shortened: as §2
Mus musculus [9] = experiment: Antitumor activity against E0771 mammary adenocarcinoma in mice at 24 mg/kg(5 days) was determined and […] at day 14 was reported; assay type: functional
Mus musculus [10] = experiment: Antitumor activity against E0771 mammary adenocarcinoma in mice at 12 mg/kg(5 days) was determined and tumor volume at day 10 was reported; assay type: functional
Procedure, shortened: (§3)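 Mice bearing implanted E0771 mammary adenocarcinoma, five per test group. Dosing was daily for 5 days, starting on day 3 after implantation. Tumor volume (mm³) was calculated as 4/3πr³ and is also expressed as treated/control (%).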

Mus musculus [11] = experiment: Antitumor activity against E0771 mammary adenocarcinoma in mice at 12 mg/kg(5 days) was determined and tumor volume at day 7 was reported; assay type: functional; procedure, shortened: as §3
Mus musculus [12] = experiment: Antitumor activity against E0771 mammary adenocarcinoma in mice at 24 mg/kg(5 days) was determined and tumor volume at day 10 was reported; assay type: functional; procedure, shortened: as §3
Mus musculus [13] = experiment: Antitumor activity against E0771 mammary adenocarcinoma in mice at 24 mg/kg(5 days) was determined and tumor volume at day 14 was reported; assay type: functional; procedure, shortened: as §3
Mus musculus [14] = experiment: Antitumor activity against E0771 mammary adenocarcinoma in mice at 24 mg/kg(5 days) was determined and tumor volume at day 7 was reported; assay type: functional; procedure, shortened: as §3
CCRF S-180 [15] = experiment: Tested for the ability to inhibit growth in vitro against S180; assay type: functional, cell-based; conditions: Mus musculus
Mus musculus [16] = experiment: Antitumor activity against E0771 mammary adenocarcinoma in mice at 12 mg/kg(5 days) was determined and tumor volume at day 14 was reported; assay type: functional; procedure, shortened: as §3
[17] = test system: Folyl-polyglutamate synthase; experiment: Michaelis-Menten constant was determined against CCRF-CEM Folyl-polyglutamate synthase; assay type: ADME; conditions: human, folylpolyglutamate synthase from CCRF-CEM cells; procedure, shortened: as §1
[18] = molecular target: T2, Folylpolyglutamate synthase, mitochondrial (Mus musculus) (UniProt P48760); experiment: Specific activity of L1210 Folyl-polyglutamate synthase
T2 sequence (whole entry): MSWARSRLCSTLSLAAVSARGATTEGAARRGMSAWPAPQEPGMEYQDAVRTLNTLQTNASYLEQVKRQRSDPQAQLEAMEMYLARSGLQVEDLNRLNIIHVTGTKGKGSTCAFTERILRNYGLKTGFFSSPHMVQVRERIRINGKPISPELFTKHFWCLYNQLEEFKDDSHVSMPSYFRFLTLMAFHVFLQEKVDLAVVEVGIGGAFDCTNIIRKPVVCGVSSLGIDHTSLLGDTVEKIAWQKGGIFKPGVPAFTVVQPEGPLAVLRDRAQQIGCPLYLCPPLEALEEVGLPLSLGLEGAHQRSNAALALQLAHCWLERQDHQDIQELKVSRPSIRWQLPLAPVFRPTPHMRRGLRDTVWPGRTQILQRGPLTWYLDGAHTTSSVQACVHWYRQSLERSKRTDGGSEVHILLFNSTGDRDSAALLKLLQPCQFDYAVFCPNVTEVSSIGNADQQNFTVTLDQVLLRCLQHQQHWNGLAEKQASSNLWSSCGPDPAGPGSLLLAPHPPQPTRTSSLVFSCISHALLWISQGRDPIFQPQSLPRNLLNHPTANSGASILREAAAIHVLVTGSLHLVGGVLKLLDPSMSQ
Procedure, shortened: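 FPGS from L1210 cells was assayed by [³H]glutamate ligation, like the human enzyme assay. Each folate substrate was at 100 μM, and only specific activity was measured.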

Mus musculus [19] = experiment: Antitumor activity against E0771 mammary adenocarcinoma in mice at 3 mg/kg(5 days) was determined and […] at day 10 was reported; assay type: functional; procedure, shortened: as §2
Mus musculus [20] = experiment: Antitumor activity against E0771 mammary adenocarcinoma in mice at 3 mg/kg(5 days) was determined and […] at day 7 was reported; assay type: functional; procedure, shortened: as §2
Mus musculus [21] = experiment: Antitumor activity against E0771 mammary adenocarcinoma in mice at 30 mg/kg(5 days) was determined and […] at day 14 was reported; assay type: functional
Mus musculus [22] = experiment: Antitumor activity against E0771 mammary adenocarcinoma in mice at 6 mg/kg(5 days) was determined and […] at day 10 was reported; assay type: functional; procedure, shortened: as §2
Mus musculus [23] = experiment: Antitumor activity against E0771 mammary adenocarcinoma in mice at 6 mg/kg(5 days) was determined and […] at day 7 was reported; assay type: functional; procedure, shortened: as §2
Mus musculus [24] = experiment: Antitumor activity against E0771 mammary adenocarcinoma in mice at 100 mg/kg(5 days) was determined and […] at day 14 was reported; assay type: functional
Mus musculus [25] = experiment: Antitumor activity against E0771 mammary adenocarcinoma in mice at 100 mg/kg(5 days) was determined and tumor volume at day 14 was reported; assay type: functional; procedure, shortened: as §3
Mus musculus [26] = experiment: Antitumor activity against E0771 mammary adenocarcinoma in mice at 3 mg/kg(5 days) was determined and tumor volume at day 10 was reported; assay type: functional; procedure, shortened: as §3
Mus musculus [27] = experiment: Antitumor activity against E0771 mammary adenocarcinoma in mice at 3 mg/kg(5 days) was determined and tumor volume at day 7 was reported; assay type: functional; procedure, shortened: as §3
Mus musculus [28] = experiment: Antitumor activity against E0771 mammary adenocarcinoma in mice at 30 mg/kg(5 days) was determined and tumor volume at day 14 was reported; assay type: functional
Mus musculus [29] = experiment: Antitumor activity against E0771 mammary adenocarcinoma in mice at 6 mg/kg(5 days) was determined and tumor volume at day 10 was reported; assay type: functional; procedure, shortened: as §3
Mus musculus [30] = experiment: Antitumor activity against E0771 mammary adenocarcinoma in mice at 6 mg/kg(5 days) was determined and tumor volume at day 7 was reported; assay type: functional; procedure, shortened: as §3
CCRF S-180 [31] = experiment: Tested for the ability to inhibit growth in vitro against S180 cells; assay type: functional, cell-based; conditions: Mus musculus

SMILES: Cc1c(CN(C)c2ccc(C(=O)NC(CCC(=O)O)C(=O)O)c3ccccc23)cnc2nc(N)nc(N)c12 (configuration not stated)
- Relative Vmax [1]: 0.04
- Ki (Dihydrofolate reductase): 0.00484 nM
- inhibition (CCRF-CEM): 10%
- IC50 (HL-60): 0.56 nM
- IC50 (L1210 [2]): 2.4 nM
- Ki (L1210 [3]): 660 nM
- T/C (Mus musculus [4]): 60%
- T/C (Mus musculus [5]): 19%
- T/C (Mus musculus [6]): 39%
- T/C (Mus musculus [7]): 49%
- T/C (Mus musculus [8]): 53%
- T/C (Mus musculus [9]): 28%
- Tumor volume (Mus musculus [10]): 333 mm**3
- Tumor volume (Mus musculus [11]): 108 mm**3
- Tumor volume (Mus musculus [12]): 119 mm**3
- Tumor volume (Mus musculus [13]): 493 mm**3
- Tumor volume (Mus musculus [14]): 87 mm**3
- IC50 (CCRF S-180 [15]): 2.6 nM
- Tumor volume (Mus musculus [16]): 1048 mm**3

SMILES: CN(Cc1cnc2nc(N)nc(N)c2n1)c1ccc(C(=O)N[C@@H](CCC(=O)O)C(=O)O)cc1 [METHOTREXATE]
- Km [17]: 42 µM
- Specific activity (pM hr-1 (mg of protein)-1) [18]: 0.38
- IC50 (HL-60): 8.1 nM
- IC50 (L1210 [2]): 9 nM
- Ki (L1210 [3]): 3930 nM
- T/C (Mus musculus [19]): 100%
- T/C (Mus musculus [20]): 81%
- T/C (Mus musculus [21]): 31%
- T/C (Mus musculus [22]): 30%
- T/C (Mus musculus [23]): 49%
- T/C (Mus musculus [24]): 83%
- Tumor volume (Mus musculus [25]): 1437 mm**3
- Tumor volume (Mus musculus [26]): 624 mm**3
- Tumor volume (Mus musculus [27]): 180 mm**3
- Tumor volume (Mus musculus [28]): 540 mm**3
- Tumor volume (Mus musculus [29]): 187 mm**3
- Tumor volume (Mus musculus [30]): 108 mm**3
- IC50 (CCRF S-180 [31]): 10 nM

From ChEMBL document CHEMBL1126566, “Studies on analogues of classical antifolates bearing the naphthoyl group in place of benzoyl in the side chain” (J Med Chem, 1993)
